Experiment [1] in a line: Her2 expression decrease, cell viability multiplex – SKBR3 breast tumor cells, AlphaScreen, ATP viability, primary screen (AID 461;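 active = Her2 level under about 52% in both replicate screens, with viability over 70% of control, limit read from the data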;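 as to Her2 level: lower value means less Her2 protein in the cells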;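 as to viability: percent of carrier control wells set as 100% viability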). To be noted: SKBR3 Her2 protein level, 18-24 h, measured here: SKBR3 viability, ATP luminescence, at 10 µM.
The target of experiment [2] is Receptor tyrosine-protein kinase erbB-2 (Homo sapiens) (UniProt P04626). The experiment is described as above. The conditions noted are these: 18-24 h, at 10 µM, stronger effect = lower value.
Experiment [3] in a line: reduced viability of SK-BR-3 breast cancer cells – cell-based, 24 h, human, pilot screen (AID 572).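 Also: compound exposure lasted between 18 and 24 h rather than exactly 24 h; 100% = carrier-treated control wells.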 The conditions noted are these: SK-BR-3 viability, CellTiter-Glo luminescence, at 10 µM, stronger effect = lower value.
Experiment [4] is described as follows: HUVEC growth inhibition – cell-based, human, primary screen (AID 575;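 active = viability at or below 30% in both replicate assays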;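 also: 100% = median of untreated cell wells with 0.1% DMSO on each plate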). The conditions noted are these: HUVEC proliferation, CellTiter-Glo luminescence, 72 h; at 10 µM; stronger effect = lower value. An outline of the steps: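 Timing: 72 h treatment at 37 °C; material: HUVEC primary cells; technique: CellTiter-Glo luminescence measuring cellular ATP; controls: vehicle and MePR control wells; measure: percent of median DMSO-control luminescence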

A short description of experiment [5]: H69AR cell proliferation blockers – human, duplicate replicates, primary screen (AID 580;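 active = viability at or under a set limit in both replicates, limit being median viability minus 3 SD, cut at about 48% in these data, passing the limit was not always enough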;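 also: 100% = mean luminescence of untreated wells and 0% = no signal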). To be noted: H69AR lung tumor cells viability, ATP luminescence, 72 h; at 10 µM; stronger effect = lower value.
A short description of experiment [6]: MRP1 drug-resistance reversers in H69AR cells – cell-based, doxorubicin co-treatment, pilot screen (AID 601;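 active = viability loss from added drug above about 55%, and viability with drug at most 40%, in both replicates, limit read from the data, passing the limit was not always enough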). The conditions noted are these: CellTiter-Glo, 72 h, at 10 µM; for differential viability (reversal): stronger effect = higher value.
Experiment [7] in a line: yeast transport mutant growth inhibition pilot in 384-well plates, post-Golgi transport modulator project (AID 636; in the data active = inhibition above about 31%). The conditions noted are these: absorbance 615 nm, about 18 h, stronger effect = higher value.
Experiment [8] can be described thus: growth suppression of yeast trafficking mutant, preliminary HTS, modulators of trafficking downstream of Golgi apparatus project, 1536-format plate, OD 615 nm (AID 637; in the data active = inhibition above about 30%). To be noted: yeast transport mutant growth, absorbance 615 nm, 18 h; stronger effect = higher value.
Setting [9] is: H69AR cells + 2 uM doxorubicin, measured here: viability with 2 uM doxorubicin, stronger effect = lower value.
Where [10] appears, read: H69AR cells, compound alone cytotoxicity.

From PubChem BioAssay come the findings set out here.

Active and inactive are the calls of the source.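 The calls were made as follows, unless noted: active = viability at or below 10% of carrier control in both of two separate runs; inconclusive = viability at or below 10% in only one of the two runs; inactive = the rest.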

Sequence of Receptor tyrosine-protein kinase erbB-2 (Homo sapiens) (P04626 whole entry, looked up): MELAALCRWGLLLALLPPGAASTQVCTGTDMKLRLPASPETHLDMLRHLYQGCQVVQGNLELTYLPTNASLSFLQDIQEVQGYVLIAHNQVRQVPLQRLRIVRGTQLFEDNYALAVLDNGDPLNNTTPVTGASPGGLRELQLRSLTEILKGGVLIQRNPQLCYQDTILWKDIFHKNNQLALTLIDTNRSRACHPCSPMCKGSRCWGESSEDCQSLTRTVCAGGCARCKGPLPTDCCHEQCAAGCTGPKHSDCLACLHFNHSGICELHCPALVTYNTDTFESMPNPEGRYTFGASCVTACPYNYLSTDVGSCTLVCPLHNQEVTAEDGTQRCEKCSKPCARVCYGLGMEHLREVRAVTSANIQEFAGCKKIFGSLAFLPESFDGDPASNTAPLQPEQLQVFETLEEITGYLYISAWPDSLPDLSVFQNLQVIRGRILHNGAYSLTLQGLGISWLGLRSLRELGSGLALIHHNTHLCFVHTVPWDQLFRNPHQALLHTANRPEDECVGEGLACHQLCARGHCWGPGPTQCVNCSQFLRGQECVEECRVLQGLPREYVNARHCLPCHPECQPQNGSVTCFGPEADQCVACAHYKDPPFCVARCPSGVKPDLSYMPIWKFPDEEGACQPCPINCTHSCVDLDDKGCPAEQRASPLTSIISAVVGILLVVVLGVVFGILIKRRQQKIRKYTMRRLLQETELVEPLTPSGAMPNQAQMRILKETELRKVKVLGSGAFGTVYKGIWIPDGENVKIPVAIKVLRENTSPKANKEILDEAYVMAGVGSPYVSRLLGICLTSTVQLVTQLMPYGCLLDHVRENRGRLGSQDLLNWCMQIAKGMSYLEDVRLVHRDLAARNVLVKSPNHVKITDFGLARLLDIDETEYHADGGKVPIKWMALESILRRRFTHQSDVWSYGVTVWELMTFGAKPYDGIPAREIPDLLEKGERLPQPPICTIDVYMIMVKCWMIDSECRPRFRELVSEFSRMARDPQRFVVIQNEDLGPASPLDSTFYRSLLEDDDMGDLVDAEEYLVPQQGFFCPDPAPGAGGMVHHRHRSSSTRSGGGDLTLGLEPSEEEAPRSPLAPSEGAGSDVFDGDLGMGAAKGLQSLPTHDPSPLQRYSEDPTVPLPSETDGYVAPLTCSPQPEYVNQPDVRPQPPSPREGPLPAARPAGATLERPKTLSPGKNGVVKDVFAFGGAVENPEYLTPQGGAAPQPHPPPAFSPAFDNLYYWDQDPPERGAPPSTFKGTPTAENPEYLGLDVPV

Consider `Cc1c(C)c2cc(Cl)c(O)c(CN3CCCCC3)c2oc1=O`, for which the viability is 97.5% in experiment [1]; 97.5% (inactive) in experiment [3]; 102% (inactive) in experiment [4]; 99% (inactive) in experiment [5]; 95.5% in experiment [6] (setting [9]); 99% in experiment [6] (setting [10]). Moreover, in experiment [2], the Her2 level was 112% (inactive). In addition, the differential viability (reversal) in experiment [6] (H69AR cells + 2 uM doxorubicin) is 3.51% (inactive). Also, the inhibition in experiment [7] is 1.18% (inactive); in experiment [8], 5.57% (inactive).
`COc1ccccc1CC(NC(C)=O)C(=O)NC1CCN(c2nnnn2-c2ccccc2)CC1` (stereo not given): the viability is 97% in experiment [1]; 97% (inactive) in experiment [3]; 94.8% (inactive) in experiment [4]; 96.5% (inactive) in experiment [5]; 97.5% in experiment [6] (setting [9]); 96.5% in experiment [6] (setting [10]). Also, the Her2 level in experiment [2] is 102% (inactive). In experiment [6] (H69AR cells + 2 uM doxorubicin), the differential viability (reversal) is -1.01% (inactive). Further, the inhibition in experiment [7] was -0.95% (inactive); in experiment [8], 0% (inactive).
Consider `COc1cccc(-n2c(CNc3ccc(F)cc3)nnc2SCC(N)=O)c1`, for which the viability in experiment [1] is 115%; in experiment [3] it was 115% (inactive); in experiment [4], 101% (inactive); in experiment [5], 90.4% (inactive); in experiment [6] (setting [9]) it was 81.6%; in experiment [6] (setting [10]), 90.4%. In experiment [2], the Her2 level was 82.5% (inactive). For the same molecule, in experiment [6] (H69AR cells + 2 uM doxorubicin), the differential viability (reversal) was 8.77% (inactive). Moreover, the inhibition in experiment [7] is -4.67% (inactive); in experiment [8], 0.97% (inactive).
As to `CCOC(=O)c1cc2ccc(OC)c(OC)c2c(=O)s1`, the viability is 98.5% in experiment [1]; 98.5% (inactive) in experiment [3]; 83.9% (inactive) in experiment [4]; 83.5% (inactive) in experiment [5]; 83.6% in experiment [6] (setting [9]); 83.5% in experiment [6] (setting [10]). In addition, in experiment [2], the Her2 level is 94% (inactive). The differential viability (reversal) in experiment [6] (H69AR cells + 2 uM doxorubicin) is -0.1% (inactive). For the same molecule, the inhibition in experiment [7] was 0.78% (inactive); in experiment [8], -7% (inactive).
For `O=C(O)c1ccccc1C(=O)Nc1ccccc1`, the viability in experiment [1] was 121%; in experiment [3], 121% (inactive); in experiment [4], 103% (inactive); in experiment [5], 105% (inactive); in experiment [6] (setting [9]) it was 92.8%; in experiment [6] (setting [10]), 105%. Also, the Her2 level in experiment [2] was 124% (inactive). The differential viability (reversal) in experiment [6] (H69AR cells + 2 uM doxorubicin) was 12.1% (inactive). In addition, the inhibition is -6.97% (inactive) in experiment [7] and -2.13% (inactive) in experiment [8].
As to `Cc1ccc(S(=O)(=O)N2CCCC(c3nnc4n3-c3ccccc3SC4)C2)cc1` (stereo not given), the viability in experiment [1] is 78%; in experiment [3], 78% (inactive); in experiment [4] it was 87.2% (inactive); in experiment [5], 76.5% (inactive); in experiment [6] (setting [9]), 72%; in experiment [6] (setting [10]) it was 76.5%. Moreover, in experiment [2], the Her2 level is 71.5% (inactive). The differential viability (reversal) in experiment [6] (H69AR cells + 2 uM doxorubicin) was 4.54% (inactive). The inhibition is -8.67% (inactive) in experiment [7] and 4.92% (inactive) in experiment [8].
As to `Cc1oc(-c2ccccc2F)nc1CS(=O)(=O)CC(=O)N1CCCCCC1`, the viability in experiment [1] was 99%; in experiment [3] it was 99% (inactive); in experiment [4], 101% (inactive); in experiment [5], 100% (inactive); in experiment [6] (setting [9]), 87.1%; in experiment [6] (setting [10]), 100%. Besides, the Her2 level in experiment [2] is 108% (inactive). In experiment [6] (H69AR cells + 2 uM doxorubicin), the differential viability (reversal) is 13.4% (inactive). Also, the results for the inhibition in experiment [7] and in experiment [8] were 1.07% (inactive) and -3.28% (inactive), respectively.
In the case of `CC(=O)c1ccc(NC(=O)c2cc(CC(C)C)on2)cc1`, the viability is 93% in experiment [1]; 93% (inactive) in experiment [3]; 120% (inactive) in experiment [4]; 89.2% (inactive) in experiment [5]; 91.1% in experiment [6] (setting [9]); 89.2% in experiment [6] (setting [10]). In addition, the Her2 level in experiment [2] was 114% (inactive). Besides, the differential viability (reversal) in experiment [6] (H69AR cells + 2 uM doxorubicin) was -1.95% (inactive). Besides, the inhibition was 6.15% (inactive) in experiment [7] and -8.67% (inactive) in experiment [8].
Take `COCCNC(=O)CCCCCN1C(=O)CCC1=O`: the viability in experiment [1] is 108%; in experiment [3], 108% (inactive); in experiment [4], 105% (inactive); in experiment [5], 94.8% (inactive); in experiment [6] (setting [9]), 84.4%; in experiment [6] (setting [10]), 94.8%. Also, the Her2 level in experiment [2] was 79.5% (inactive). In addition, in experiment [6] (H69AR cells + 2 uM doxorubicin), the differential viability (reversal) is 10.4% (inactive). For the same molecule, the inhibition is -8.65% (inactive) in experiment [7] and 4.76% (inactive) in experiment [8].
`CCOc1ccccc1N1CCN(C(=O)c2ccncc2)CC1`: the viability in experiment [1] is 97%; in experiment [3], 97% (inactive); in experiment [4], 90.2% (inactive); in experiment [5], 93.6% (inactive); in experiment [6] (setting [9]), 80.2%; in experiment [6] (setting [10]), 93.6%. Besides, in experiment [2], the Her2 level was 100% (inactive). In addition, the differential viability (reversal) in experiment [6] (H69AR cells + 2 uM doxorubicin) is 13.4% (inactive). The inhibition in experiment [7] was -2.99% (inactive); in experiment [8], -9.34% (inactive).
For the molecule `O=C(Cn1ccc2ccccc2c1=O)NCCC(=O)N1CCN(C2CCCCC2)CC1`, the viability is 99.5% in experiment [1]; 99.5% (inactive) in experiment [3]; 96.6% (inactive) in experiment [4]; 104% (inactive) in experiment [5]; 81.7% in experiment [6] (setting [9]); 104% in experiment [6] (setting [10]). Besides, the Her2 level in experiment [2] is 86.5% (inactive). Besides, in experiment [6] (H69AR cells + 2 uM doxorubicin), the differential viability (reversal) is 22.2% (inactive). In addition, the inhibition in experiment [7] is -3.2% (inactive); in experiment [8], 2.13% (inactive).
As for `Cc1ccc(S(=O)(=O)Cn2nnnc2CN(Cc2ccco2)Cc2cccs2)cc1`, the viability was 91.5% in experiment [1]; 91.5% (inactive) in experiment [3]; 104% (inactive) in experiment [4]; 80.6% (inactive) in experiment [5]; 75.9% in experiment [6] (setting [9]); 80.6% in experiment [6] (setting [10]). Also, the Her2 level in experiment [2] was 97.5% (inactive). The differential viability (reversal) in experiment [6] (H69AR cells + 2 uM doxorubicin) is 4.66% (inactive). The inhibition was -5.87% (inactive) in experiment [7] and -7.87% (inactive) in experiment [8].
On to `CC(=O)NCc1cccc(CNC(C)=O)n1`, for which the viability in experiment [1] was 84.5%; in experiment [3], 84.5% (inactive); in experiment [4], 88.4% (inactive); in experiment [5] it was 98% (inactive); in experiment [6] (setting [9]) it was 90.1%; in experiment [6] (setting [10]) it was 98%. For the same molecule, the Her2 level in experiment [2] is 82.5% (inactive). Further, in experiment [6] (H69AR cells + 2 uM doxorubicin), the differential viability (reversal) was 7.96% (inactive). Besides, the inhibition in experiment [7] was -6.8% (inactive); in experiment [8], -6.67% (inactive).
Consider `Clc1ccc(OCCCn2cncn2)cc1Cl`, for which the viability was 104% in experiment [1]; 104% (inactive) in experiment [3]; 92.5% (inactive) in experiment [4]; 80.2% (inactive) in experiment [5]; 86.5% in experiment [6] (setting [9]); 80.2% in experiment [6] (setting [10]). Besides, in experiment [2], the Her2 level is 99% (inactive). Further, in experiment [6] (H69AR cells + 2 uM doxorubicin), the differential viability (reversal) is -6.33% (inactive). Further, the inhibition in experiment [7] was 2.03% (inactive); in experiment [8], 16.4% (inactive).
For the molecule `NS(=O)(=O)c1ccc(NC(=O)N[C@@H](Cc2ccccc2)C(=O)O)cc1`, the viability in experiment [1] is 82.5%; in experiment [3], 82.5% (inactive); in experiment [4], 95.6% (inactive); in experiment [5], 97.6% (inactive); in experiment [6] (setting [9]) it was 92.6%; in experiment [6] (setting [10]), 97.6%. Also, the Her2 level in experiment [2] was 95.5% (inactive). Also, the differential viability (reversal) in experiment [6] (H69AR cells + 2 uM doxorubicin) is 5% (inactive). Moreover, the inhibition in experiment [7] was -3.73% (inactive); in experiment [8], 4.52% (inactive).
As for `CCOC(=O)C(NC(=O)CC)(Nc1ccc(S(=O)(=O)Nc2onc(C)c2C)cc1)C(F)(F)F` (stereo not given), the viability in experiment [1] is 116%; in experiment [3] it was 116% (inactive); in experiment [4], 102% (inactive); in experiment [5] it was 106% (inactive); in experiment [6] (setting [9]), 97%; in experiment [6] (setting [10]), 106%. Also, the Her2 level in experiment [2] was 97.5% (inactive). The differential viability (reversal) in experiment [6] (H69AR cells + 2 uM doxorubicin) is 8.86% (inactive). Moreover, the inhibition in experiment [7] was -3.77% (inactive); in experiment [8] it was -0.48% (inactive).
